# Bioassay records: PubChem, Broad Institute
# Most compounds without a hit are left out; they make up all but 2.2% or so of the library.
# E-sel inducer: E-selectin induction in HUVECs, primary screen, imaging, HUVEC, immunofluorescence imaging, single point; normalized: neutral wells 0, TNF-alpha wells 100; P16581; actives 0.37% (n = 260,000); activation, % at 7.58 µM; AID 686992, 2013;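 active = mean E-selectin-positive cell signal at least 10% of the positive control, reached in at least 60% of replicates, without over 20% cell loss; inconclusive = no rule given, readout overlaps actives, possibly toxicity-flagged; inactive = the rest, including those meeting only one limit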
# Target sequence (P16581 whole entry, looked up): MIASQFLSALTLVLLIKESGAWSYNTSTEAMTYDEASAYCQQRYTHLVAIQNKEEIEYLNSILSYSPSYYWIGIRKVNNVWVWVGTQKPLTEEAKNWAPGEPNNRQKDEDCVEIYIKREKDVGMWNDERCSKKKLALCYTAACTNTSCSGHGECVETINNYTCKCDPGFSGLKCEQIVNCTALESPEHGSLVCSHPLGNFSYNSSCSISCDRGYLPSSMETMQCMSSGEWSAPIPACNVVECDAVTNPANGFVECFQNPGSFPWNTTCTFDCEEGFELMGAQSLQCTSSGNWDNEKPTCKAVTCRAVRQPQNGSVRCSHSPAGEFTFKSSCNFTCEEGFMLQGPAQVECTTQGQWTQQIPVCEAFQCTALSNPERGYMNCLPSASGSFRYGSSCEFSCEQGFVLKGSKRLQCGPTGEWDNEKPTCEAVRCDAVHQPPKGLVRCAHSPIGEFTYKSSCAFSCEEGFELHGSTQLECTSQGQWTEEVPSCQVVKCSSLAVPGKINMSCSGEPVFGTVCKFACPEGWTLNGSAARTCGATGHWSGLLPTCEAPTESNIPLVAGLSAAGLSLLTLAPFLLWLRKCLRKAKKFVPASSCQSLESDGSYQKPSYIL
#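 Read-out basis: % PE-positive cells; Test system: HUVEC primary endothelial cells; Technique: immunofluorescence imaging; Dosing: single-point compound dose.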
# Statin myotox sup: suppressors of statin myotoxicity in C2C12 myotubes, primary screen, cell-based, single point, plate reader. C2C12 myotubes + simvastatin, ATP luminescence, 48 h; scaled: DMSO 0, geranylgeraniol control 100. rescue of ATP level, % at 7.49 µM. actives 0.78% (n = 330,000). AID 602340, 2012;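 active = mean ATP rescue above about 67%, or every replicate alone reaching that limit, limit read from the data, passing the limit was not always enough; inconclusive = no clear call, values can overlap the other calls; inactive = mean under the limit and some replicate under it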;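 also: myotubes were challenged with 10 µM simvastatin during compound exposure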
# DENV2 CPE rescue: inhibitors of DENV2 cytopathic effect, primary screen, cell-based, plate reader, single concentration | DENV2-infected cells, cytopathic effect rescue | CPE inhibition, % at 9.99 µM | actives 1.7% (n = 350,000) | AID 651640, 2012; in the data active = CPE inhibition above about 20%, passing the limit was not always enough; inconclusive = no clear call, values can overlap the other calls; tested in BHK-21 cells;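 also: 0% = median of neutral control wells and 100% = median of positive control wells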
# * marks the source's active call; other numbers are inactive results; ? = inconclusive; · = no result shown.
SMILES,E-sel inducer,Statin myotox sup,DENV2 CPE rescue
COc1ccc(NC(=O)N[C@@H]2CC[C@@H](CCNS(=O)(=O)c3ccccc3F)O[C@H]2CO)cc1,0,-2,-6
Cc1cc(/C(N)=N/OC(=O)Nc2cccc(C(F)(F)F)c2)no1,67*,·,0
O=C(NCC(F)(F)F)[C@@H]1[C@@H](CO)[C@@H]2Cn3c(cccc3=O)[C@H]1N2C(=O)C1CCC1,0,-5,0
O=C(N[C@@H]1CC[C@H](CCNS(=O)(=O)c2ccc(F)cc2)O[C@H]1CO)C1CCOCC1,0,-4,-7
COc1ccc(C2=CC(=O)CC(C)(C)C2)cc1OC,0,11,·
CCN1C(=O)[C@H]2[C@@H](c3ccc(OC)cc3)N3C(=O)CN(CCOC)C(=O)[C@@]3(C)[C@H]2C1=O,0,9,98*
Cc1cccnc1NC(=O)c1ccc(S(=O)(=O)N2CCCC2)cc1,·,6,65*
Cc1ccc(C(=O)c2ncc[nH]2)cc1,0,2,52*
O=C1CCC(C(=O)OCc2ccccc2)N1 (centres undefined),·,31,-4
Cc1noc(C)c1NC(=O)Nc1ccc2c(c1)C(=O)N([C@H](C)CO)C[C@H](C)[C@H](CN(C)Cc1ccc(Cl)c(Cl)c1)OCCCC[C@@H](C)O2,0,·,35*
CS(=O)(=O)NCc1ccc(C(=O)NCCOc2ccccc2)cc1,·,-14,31*
O=C(Cn1c(C(F)(F)F)nc2ccccc21)N1CCCC1,·,-3,·
Cc1nnc2n(-c3ccccc3)c(=O)c3c4c(sc3n12)COC(C)(C)C4,·,105*,·
c1ccc(C(c2ccccc2)N2CCN(Cc3nnnn3C3CCCC3)CC2)cc1,·,77*,·
C[C@H]1CN([C@@H](C)CO)C(=O)c2cccc(NC(=O)C3CCCCC3)c2O[C@@H]1CN(C)C(=O)Nc1ccc(C(F)(F)F)cc1,1,-68,-6
Cc1ccc(S(=O)(=O)NCC[C@@H]2CC[C@H](NC(=O)c3cnccn3)[C@@H](CO)O2)cc1,-2,-4,?
NC(=Nc1ccccc1)Nc1ccccc1,0,9,4
O=C(c1cnn2c(C(F)F)cc(-c3ccccc3)nc12)N1CCc2ccccc21,·,118*,4
N#Cc1ccc(C(=O)Nc2cc(C3CC3)nn2-c2ccccc2)cc1,0,18,22*
CCNC(=O)[C@H]1[C@H](CO)[C@H]2Cn3c(ccc(-c4ccc(F)cc4)c3=O)[C@H]2N1C(=O)Cc1cccnc1,0,8,-6
Cc1ccc(C(=O)NC(=C(Cl)Cl)S(=O)(=O)c2ccccc2)cc1,2,·,-1
O=C(O)CCCN1C(=O)/C(=C/c2ccc(-c3nc4ccccc4s3)o2)SC1=S,·,-10,·
CCCNC(=O)N1CC2(C1)[C@@H](c1ccccc1)[C@@H](CO)N2Cc1ccc(F)cc1,0,·,0
CC(C)NC(=O)Nc1ccc2c(c1)C(=O)N([C@H](C)CO)C[C@H](C)[C@@H](CN(C)Cc1ccc(Cl)c(Cl)c1)OCCCC[C@H](C)O2,·,·,6
C[C@@H]1CN([C@@H](C)CO)C(=O)Cc2cc(NC(=O)CCN3CCOCC3)ccc2O[C@@H]1CN(C)C(=O)NC1CCCCC1,0,16,·
SMILES,E-sel inducer,Statin myotox sup,DENV2 CPE rescue
O=C(C[C@@H]1C=C[C@@H](NS(=O)(=O)c2ccc(F)cc2)[C@@H](CO)O1)N1CCC(Cc2ccccc2)CC1,0,8,·
O=C(C[C@@H]1CC[C@@H](NS(=O)(=O)c2ccccc2)[C@@H](CO)O1)NCc1ccc(Cl)c(Cl)c1,-1,4,-2
Cc1cc(C)cc(NC(=O)Cn2nnc(C(=O)NCc3ccccc3Cl)c2N)c1,·,-1,-3
CCOC(=O)C(C(=O)OCC)C(Nc1ccccc1)c1ccccc1 (centres undefined),3,17,-3
C/C=C/c1ccc([C@H]2[C@@H](CO)N(Cc3cncnc3)C23CN(C(=O)CC)C3)cc1,0,·,0
COc1ccc2nc(SC(C)C(=O)NC3(C#N)CCCCC3)[nH]c2c1 (centres undefined),0,7,-6
C/C=C/c1ccc2c(c1)O[C@H](CN(C)Cc1ccc(C(=O)O)cc1)[C@@H](C)CN([C@@H](C)CO)S2(=O)=O,0,2,7
C[C@H](CO)N1C[C@H](C)[C@@H](CN(C)Cc2ccc(Cl)c(Cl)c2)Oc2ccc(NC(=O)Cc3ccccc3)cc2C1=O,20,-10,3
O=C(c1ccccc1F)N1CC(=O)N2[C@H](C1)[C@@H](c1ccc(-c3ccccc3)cc1)[C@@H]2CO,0,·,0
O=C(/C=N/O)NCc1cccnc1,·,4,-8
C[C@H]1CN([C@@H](C)CO)S(=O)(=O)c2ccc(C#Cc3ccccc3F)cc2O[C@H]1CN(C)CC1CC1,1,9,-3
CCCC#Cc1ccc([C@@H]2[C@H](C#N)N(S(C)(=O)=O)[C@H]2CO)cc1,0,-12,5
CCCCNC(=O)CNC(=S)N(CCCN1CCOCC1)Cc1cccs1,·,·,44*
CO[C@@H]1CN(C)C(=O)c2ccc(NC(=O)C3CC3)cc2OC[C@H](C)N(CC2CC2)C[C@@H]1C,0,-22,-5
CCS(=O)(=O)c1ccc(-c2csc(-c3ccc(Cl)cc3)n2)c(Cl)c1Cl,·,103*,·
C[C@H]1CN([C@@H](C)CO)S(=O)(=O)c2ccc(C3=CCCC3)cc2O[C@@H]1CN(C)C(=O)Cc1ccncc1,0,-1,31*
C[C@H](CO)N1C[C@H](C)[C@H](CN(C)C(=O)CCCN(C)C)OCCCC[C@H](C)Oc2ccc(NS(=O)(=O)c3cccs3)cc2C1=O,1,·,55*
C[C@@H]1CCCCO[C@H](CN(C)S(C)(=O)=O)[C@@H](C)CN([C@H](C)CO)C(=O)c2cc(NC(=O)Nc3ccc(C(F)(F)F)cc3)ccc2O1,1,·,-2
COC(=O)[C@@]12CCCN1[C@H](c1ccc(-c3ccc(F)cc3)cc1)[C@H]1C(=O)N(C)C(=O)[C@H]12,0,-2,12
CO[C@H]1CN(C)C(=O)c2cc(NC(=O)NC(C)C)ccc2OC[C@@H](C)N(C)C[C@H]1C,5,-11,5
CNC[C@H]1OCCCC[C@@H](C)Oc2ccc(NC(=O)NC(C)C)cc2C(=O)N([C@@H](C)CO)C[C@H]1C,0,·,-5
COCC(=O)N[C@@H]1CC[C@H](CC(=O)NCc2ccccc2OC)O[C@@H]1CO,0,3,9
Cc1ccc(S(=O)(=O)N(C)C[C@H]2OCCCC[C@@H](C)Oc3ccc(NC(=O)Nc4cccc5ccccc45)cc3C(=O)N([C@@H](C)CO)C[C@H]2C)cc1,0,·,6
C[C@H](CO)N1C[C@H](C)[C@@H](CN(C)S(=O)(=O)c2ccc(F)cc2)Oc2ccc(NC(=O)CCCCCC(=O)Nc3ccccc3N)cc2C1=O,-6,·,26*
Cc1ccc(C(C)C)c(OCCNC(=O)c2ccccc2O)c1,0,-13,45*
COc1cccc(C(=O)Nc2ccc3c(c2)OC[C@@H](C)NC[C@@H](C)[C@H](OC)CN(C)C3=O)c1,0,20,22*
CC1(c2nnc(Cc3ccccc3)o2)CC(c2ccc([N+](=O)[O-])cc2)=NO1 (centres undefined),0,27,31*
C[C@@H]1CCCCO[C@@H](CN(C)CC2CCCCC2)[C@H](C)CN([C@H](C)CO)C(=O)c2cc(NC(=O)CCC(F)(F)F)ccc2O1,1,·,·
